Test results reported in ChEMBL document CHEMBL5247578, “Effective synthesis of benzimidazoles-imidazo[1,2-a]pyrazine conjugates: A comparative study of mono-and bis-benzimidazoles for antitumor activity” (Eur J Med Chem, 2019).

Key:
Assay type in all cases: functional
[1] = test system: OVCAR-5; assay: Antiproliferative activity against human OVCAR-5 cells assessed as cell growth at 0.00000001 M incubated for 48 hrs by SRB assay relative to control; settings: dose 10 nM, read-out: Activity
[2] = test system: T47D; assay: Antiproliferative activity against human T47D cells assessed as cell growth inhibition by measuring lethal concentration incubated for 48 hrs by sulforhodamine B assay; settings: read-out: LC50 (the source's name)
Summary of the method: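 NCI-60 five-dose screen (10^-4 to 10^-8 M, 10-fold dilutions; DMSO stocks). Cells in RPMI 1640 with 5% FBS and 2 mM L-glutamine, preincubated 24 h, then exposed 48 h at 37 °C, 5% CO2. Fixed with cold TCA, stained with 0.4% SRB, absorbance read at 515 nm. Time-zero plates used as reference. LC50 taken from [(Ti-Tz)/Tz]×100 […].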

[3] = test system: HL-60; assay: Antiproliferative activity against human HL-60 cells assessed as cell growth at 0.00000001 M incubated for 48 hrs by SRB assay relative to control; settings: dose 10 nM, read-out: Activity
Summary of the method: (§1)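 NCI-60 five-dose screen (10^-4 to 10^-8 M). Cells grown in RPMI 1640 with 5% FBS and 2 mM L-glutamine, plated at 5,000-40,000 cells/well and preincubated 24 h. Drug given from DMSO stock, then 48 h at 37 °C, 5% CO2. For adherent lines, cells fixed with cold TCA, SRB-stained and read at 515 nm. Percent growth taken against time-zero and untreated control.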

[4] = test system: COLO 205; assay: Antiproliferative activity against human COLO 205 cells assessed as cell growth at 0.00000001 M incubated for 48 hrs by SRB assay relative to control; settings: dose 10 nM, read-out: Activity
Summary of the method: (§2)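 NCI-60 five-dose screen over 10^-4–10^-8 M (10-fold dilutions). Cells grown in RPMI 1640 with 5% FBS and 2 mM L-glutamine, seeded at 5,000–40,000 cells/well and preincubated 24 h. Drug from DMSO stock, 48 h at 37 °C, 5% CO2. Adherent cells TCA-fixed and stained with 0.4% SRB; A515 read. Percent growth = (Ti−Tz)/(C−Tz)×100, or (Ti−Tz)/Tz×100 when Ti<Tz.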

[5] = test system: HT-29; assay: Antiproliferative activity against human HT-29 cells assessed as cell growth at 0.00000001 M incubated for 48 hrs by SRB assay relative to control; settings: dose 10 nM, read-out: Activity; summary of the method: as §1
[6] = test system: OVCAR-5; assay: Antiproliferative activity against human OVCAR-5 cells assessed as cell growth inhibition by measuring lethal concentration incubated for 48 hrs by sulforhodamine B assay; settings: read-out: LC50 (the source's name)
[7] = test system: SF-539; assay: Growth inhibition against human SF-539 cells assessed as total growth inhibitory concentration incubated for 48 hrs by sulforhodamine B assay
[8] = test system: KM12; assay: Growth inhibition against human KM12 cells assessed as total growth inhibitory concentration incubated for 48 hrs by sulforhodamine B assay
[9] = test system: A549; assay: Growth inhibition against human A549 cells assessed as total growth inhibitory concentration incubated for 48 hrs by sulforhodamine B assay
[10] = test system: MOLT-4; assay: Growth inhibition against human MOLT-4 cells assessed as total growth inhibitory concentration incubated for 48 hrs by sulforhodamine B assay
[11] = test system: OVCAR-8; assay: Growth inhibition against human OVCAR-8 cells incubated for 48 hrs by sulforhodamine B assay
[12] = test system: NCI-H522; assay: Growth inhibition against human NCI-H522 cells incubated for 48 hrs by sulforhodamine B assay
[13] = test system: NCI-H460; assay: Growth inhibition against human NCI-H460 cells incubated for 48 hrs by sulforhodamine B assay
[14] = test system: MDA-MB-231; assay: Antiproliferative activity against human MDA-MB-231 cells assessed as cell growth at 0.00000001 M incubated for 48 hrs by SRB assay relative to control; settings: dose 10 nM, read-out: Activity
[15] = test system: SR; assay: Antiproliferative activity against human SR cells assessed as cell growth at 0.0000001 M incubated for 48 hrs by SRB assay relative to control; settings: dose 100 nM, read-out: Activity
[16] = test system: HOP-92; assay: Antiproliferative activity against human HOP-92 cells assessed as cell growth at 0.0000001 M incubated for 48 hrs by SRB assay relative to control; settings: dose 100 nM, read-out: Activity; summary of the method: as §1
[17] = test system: NCI-H522; assay: Antiproliferative activity against human NCI-H522 cells assessed as cell growth at 0.0000001 M incubated for 48 hrs by SRB assay relative to control; settings: dose 100 nM, read-out: Activity
[18] = test system: SNB-75; assay: Antiproliferative activity against human SNB-75 cells assessed as cell growth at 0.0000001 M incubated for 48 hrs by SRB assay relative to control; settings: dose 100 nM, read-out: Activity
[19] = test system: LOX IMVI; assay: Antiproliferative activity against human LOX IMVI cells assessed as cell growth at 0.0000001 M incubated for 48 hrs by SRB assay relative to control; settings: dose 100 nM, read-out: Activity
[20] = test system: CAKI-1; assay: Antiproliferative activity against human CAKI-1 cells assessed as cell growth at 0.0000001 M incubated for 48 hrs by SRB assay relative to control; settings: dose 100 nM, read-out: Activity; summary of the method: as §2
[21] = test system: PC-3; assay: Antiproliferative activity against human PC-3 cells assessed as cell growth at 0.0000001 M incubated for 48 hrs by SRB assay relative to control; settings: dose 100 nM, read-out: Activity
[22] = test system: BT-549; assay: Antiproliferative activity against human BT-549 cells assessed as cell growth at 0.0000001 M incubated for 48 hrs by SRB assay relative to control; settings: dose 100 nM, read-out: Activity; summary of the method: as §2
[23] = test system: MDA-MB-468; assay: Antiproliferative activity against human MDA-MB-468 cells assessed as cell growth at 0.0000001 M incubated for 48 hrs by SRB assay relative to control; settings: dose 100 nM, read-out: Activity
[24] = test system: HL-60; assay: Antiproliferative activity against human HL-60 cells assessed as cell growth at 0.000001 M incubated for 48 hrs by SRB assay relative to control; settings: read-out: Activity; summary of the method: as §1
[25] = test system: HOP-62; assay: Antiproliferative activity against human HOP-62 cells assessed as cell growth at 0.000001 M incubated for 48 hrs by SRB assay relative to control; settings: read-out: Activity; summary of the method: as §1
[26] = test system: HCT-15; assay: Antiproliferative activity against human HCT-15 cells assessed as cell growth at 0.000001 M incubated for 48 hrs by SRB assay relative to control; settings: read-out: Activity; summary of the method: as §1
[27] = test system: SF-539; assay: Antiproliferative activity against human SF-539 cells assessed as cell growth at 0.000001 M incubated for 48 hrs by SRB assay relative to control; settings: read-out: Activity
[28] = test system: CCRF-CEM; assay: Antiproliferative activity against human CCRF-CEM cells assessed as cell growth at 0.00001 M incubated for 48 hrs by SRB assay relative to control; settings: read-out: Activity; summary of the method: as §2
[29] = test system: 786-0; assay: Antiproliferative activity against human 786-0 cells assessed as cell growth at 0.00001 M incubated for 48 hrs by SRB assay relative to control; settings: read-out: Activity; summary of the method: as §2
[30] = test system: ACHN; assay: Antiproliferative activity against human ACHN cells assessed as cell growth at 0.00001 M incubated for 48 hrs by SRB assay relative to control; settings: read-out: Activity; summary of the method: as §2
[31] = test system: SK-MEL-5; assay: Antiproliferative activity against human SK-MEL-5 cells assessed as cell growth at 0.0001 M incubated for 48 hrs by SRB assay relative to control; settings: read-out: Activity
[32] = test system: ACHN; assay: Antiproliferative activity against human ACHN cells assessed as cell growth at 0.0001 M incubated for 48 hrs by SRB assay relative to control; settings: read-out: Activity; summary of the method: as §2
[33] = test system: PC-3; assay: Antiproliferative activity against human PC-3 cells assessed as cell growth at 0.0001 M incubated for 48 hrs by SRB assay relative to control; settings: read-out: Activity

Row | SMILES | growth at 0.01 µM [1] | CC50 [2] | growth at 0.01 µM [3] | growth at 0.01 µM [4] | growth at 0.01 µM [5] | CC50 [6] | TGI [7] | TGI [8] | TGI [9] | TGI [10] | GI50 [11] | GI50 [12] | GI50 [13] | growth at 0.01 µM [14] | growth at 0.1 µM [15] | growth at 0.1 µM [16] | growth at 0.1 µM [17] | growth at 0.1 µM [18] | growth at 0.1 µM [19] | growth at 0.1 µM [20] | other results
1 | COc1ccc(-c2cn3ccnc3c(-c3ccc4ncn(C5CCCCC5)c4c3)n2)cc1 | 86% | > 100000 nM | 97% | 96% | 94% | > 100000 nM | 2490 nM | > 100000 nM | > 100000 nM | > 100000 nM | 3160 nM | 424 nM | 622 nM | 99% | 91% | 94% | 87% | 82% | 92% | 90% | growth at 0.1 µM [21]: 98%; growth at 0.1 µM [22]: 88%; growth at 0.1 µM [23]: 99%; growth at 1 µM [24]: 52%; growth at 1 µM [25]: 52%; growth at 1 µM [26]: 42%; growth at 1 µM [27]: 35%; growth at 10 µM [28]: 16%; growth at 10 µM [29]: -32%; growth at 10 µM [30]: 13%; growth at 100 µM [31]: -31%; growth at 100 µM [32]: 23%; growth at 100 µM [33]: 24%
2 | c1ccc(Cn2cnc3ccc(-c4nc(-c5ccc6c(c5)ncn6C5CCCCC5)cn5ccnc45)cc32)cc1 | 89% | > 100000 nM | 104% | 95% | 99% | > 100000 nM | 2600 nM | 4930 nM | 4970 nM | > 100000 nM | 2600 nM | 2030 nM | 2300 nM | 102% | 98% | 98% | 90% | 82% | 94% | 88% | growth at 0.1 µM [21]: 96%; growth at 0.1 µM [22]: 92%; growth at 0.1 µM [23]: 104%; growth at 1 µM [24]: 113%; growth at 1 µM [25]: 82%; growth at 1 µM [26]: 65%; growth at 1 µM [27]: 53%; growth at 10 µM [28]: 8%; growth at 10 µM [29]: 4%; growth at 10 µM [30]: 11%; growth at 100 µM [31]: -46%; growth at 100 µM [32]: 23%; growth at 100 µM [33]: -3%
